Source: PubChem BioAssay (The Scripps Research Institute Molecular Screening Center)
MsrA inhibitor = inhibits bovine methionine sulfoxide reductase A; 360,000 tested, 0.75% active; inhibition, % at 15.5 µM; AID 651718; purified bovine MsrA, absorbance read-out;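 also: 0% = vehicle wells with enzyme and 100% = reference inhibitor wells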
bovine MsrA act = activators of bovine methionine sulfoxide reductase A. 360,000 tested, 0.3% active. purified bovine MsrA, absorbance read-out. activation, % at 10.6 µM; in the data active = activation above about 7.5%;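 also: 0% = vehicle and 100% = reference activator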
MC4R antag cAMP = blocks human MC4R cAMP signaling. P32245. MC4R-expressing cells, MTII-stimulated cAMP, LANCE TR-FRET. inhibition, % at 6.5 µM. 360,000 tested, 0.48% active. AID 540295;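 active = inhibition above its plate's cutoff, the mean of tested wells on that plate plus 3 SD, cut at about 29% in these data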;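 also: 0% = Melanotan II alone and 100% = Melanotan II plus saturating MCL0020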
Target sequence (P32245 whole entry, looked up): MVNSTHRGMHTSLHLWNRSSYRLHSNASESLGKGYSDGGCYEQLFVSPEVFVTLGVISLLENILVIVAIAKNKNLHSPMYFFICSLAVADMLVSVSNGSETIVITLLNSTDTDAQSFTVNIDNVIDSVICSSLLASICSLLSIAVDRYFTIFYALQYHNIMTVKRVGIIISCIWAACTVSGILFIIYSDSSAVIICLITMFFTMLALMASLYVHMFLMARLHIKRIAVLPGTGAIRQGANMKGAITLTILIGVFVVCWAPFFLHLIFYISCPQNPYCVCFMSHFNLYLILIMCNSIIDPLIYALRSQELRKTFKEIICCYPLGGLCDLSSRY
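System: U2OS-MC4R stable cell line; Technique: Eu-cAMP/anti-cAMP TR-FRET, emission 671 nm; Repeats: single well per compound; Also added: Melanotan II; Dosing: one concentration, 6.5 µM nominal; Schedule: 30-min compound, 1-h challenge, 1-h detection, room temperature.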
MC4R ag barr = human MC4R agonism via beta-arrestin | P32245 | 360,000 tested, 0.98% active | U2OS MC4R beta-arrestin complementation, luminescence; percent of melanotan II response, DMSO zero | activation, % at 8.9 µM;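 active = activation above a per-plate cutoff, the mean activation of sample wells on that plate plus 3 SD, cut at about 8% in these data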
MsrA inh confirm = bovine MsrA inhibition, confirmed; shares compounds with MsrA inhibitor; inhibition, % at 15.5 µM; 2,300 tested, 41% active; AID 651822; purified bovine MsrA, absorbance read-out;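 also: coupled to thioredoxin reductase with NADPH and selenocystamine and DMSO as substrate; 0% = vehicle only and 100% = full effect of reference inhibitor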
An asterisk follows results filed as active; x = no result shown. Compounds with a hit are over-represented: about 2.3% of the library has one in this group of screens. Rule as the data show it, unless noted: active = inhibition above about 4.5%; inactive = the rest.

SMILES	MsrA inhibitor	bovine MsrA act	MC4R antag cAMP	MC4R ag barr	MsrA inh confirm
CC(C)c1nn2c(=O)cc(CSc3ccccc3NC(=O)c3ccccc3F)nc2s1	1	-10	9	1	x
CC(NC(=O)c1cc2ccccc2oc1=O)c1ccc(O)cc1 (stereo unspecified)	1	3	2	-1	x
CCN(Cc1ccccc1)C(=O)c1ccc(C)c(S(=O)(=O)N2CCCCC2)c1	0	-2	5	-2	x
C=CCC1S/C(=N/N=C/c2cccs2)NC1=O (stereo unspecified)	6.7*	-4	-5	-2	5.7*
O=C(O)c1ccc(N/N=C/c2ccc3nccnc3c2)cc1	4.8*	-8	-44	-2	3
CCOC(=O)Cn1c(CN(C)Cc2ccccc2)nc2c1c(=O)n(C)c(=O)n2C	1	4	3	-1	x
CCOc1ncccc1C(=O)OCC(=O)Nc1cccc(C(C)=O)c1	0	-3	12	-1	x
CSc1ccc(/C=N/NC(=O)c2ccc(O)cc2)cc1	7.9*	-7	3	2	5.8*
Nc1ccc(-c2nc3ccc(C(=O)O)cc3s2)cc1	5.9*	-4	21	-1	7.2*
C/C(=N\Nc1ccc([N+](=O)[O-])cc1[N+](=O)[O-])C(C)C(C)C (stereo unspecified)	16*	-4	-1	1	14*
CCCC1(CCC)NC(=O)N(CC(=O)Nc2ccccc2OC)C1=O	1	-3	3	0	x
CC(=O)Oc1cc(C)cc2oc(=O)cc(-c3ccccc3)c12	9.1*	1	10	-1	1
COc1cc(OC)c2c(-c3cccc(-c4ccc(N(C)C)cc4)c3)cc(=O)oc2c1	2	-7	-20	-2	x
COC(=O)c1ccc(NC2=CC(=O)CC(C)(C)C2)cc1	4.9*	-5	4	-2	5.0*
CCc1nc(N)c(C#N)c(-c2ccccc2OC)c1C	4.7*	-10	-7	2	0
CCc1ccc[n+](-c2[nH]c(=O)sc2/C=N/NC([S-])=Nc2ccccc2)c1	6.5*	-5	5	1	1
CN(C(=O)c1cccc(NC(=O)Cc2ccc(NC(=O)C3CCCN(C(=O)c4ccccc4)C3)cc2)c1)C1CCC1 (stereo unspecified)	-1	-3	3	-1	x
COc1cc(/C=N/Nc2ccnc(=O)[nH]2)ccc1O	6.9*	-5	-11	-2	6.3*
O=C(N/N=C/c1ccc(-c2ccc(S(=O)(=O)Nc3ncccn3)cc2)o1)c1cc2ccccc2cc1O	4	-4	-4	-2	x
COc1ccc(N(C(=O)c2ccc3c(c2)OCO3)C2C=CS(=O)(=O)C2)c(OC)c1 (stereo unspecified)	-1	-3	11	-1	x
O=C(Nc1nncs1)C1CCCC1	-1	-7	-5	5	x
Cc1nn(-c2ccccc2)c(N2CCCC2)c1/C=N/NC(=O)c1cc(-c2cccnc2)nc2ccccc12	4.7*	-11	11	4	1
N#Cc1c(Cl)cccc1N1CCSCC1	0	-5	x	x	x
Fc1ccccc1-c1ccc(/C=N/Nc2nc3ccccc3[nH]2)o1	2	-2	16	1	x
Cc1csc(NC(=O)C2CCN(S(=O)(=O)c3ccc4c(c3)oc(=O)n4C)CC2)n1	0	2	21	0	x
SMILES	MsrA inhibitor	bovine MsrA act	MC4R antag cAMP	MC4R ag barr	MsrA inh confirm
O=C(NNC(=O)C1[C@H]2CCCC[C@@H]12)c1ccc(=O)oc1 (stereo partly specified)	1	-5	-2	-1	x
Cc1ccc(N2CC(C(=O)Nc3cccc(F)c3)CC2=O)cc1 (stereo unspecified)	0	-2	-4	0	x
COc1ccc(/C=N/NC(=O)c2cc(-c3ccccc3)nc3ccccc23)c(C(=O)O)c1OC	4.7*	-4	5	0	2
CN(CC(=O)Nc1ccc(N2CCOCC2)cc1)C(=O)Cc1ccccc1	5.3*	-2	2	-1	0
O=C(Nc1ccc(CSc2ccccc2)cc1)c1ccccc1	3	-4	5	-2	x
O=C(O)c1ccc([N+](=O)[O-])c(CS(=O)(=O)c2ccc(Cl)cc2)c1	2	-6	7	-2	x
COC(=O)CN1C(=O)C(O)(CC(=O)c2ccccc2)c2ccccc21 (stereo unspecified)	0	-1	7	-1	x
CCn1c(=O)cc(OCC(=O)NC(C)c2ccc3c(c2)OCCO3)c2ccccc21 (stereo unspecified)	0	-5	-4	-1	x
Cc1cc(C(=O)N/N=C/C=C/c2ccccc2)c(C)o1	4.7*	-5	-11	0	4
CC(=O)C1=C(O)C(=O)N(c2cc(C(C)(C)C)on2)C1c1ccc(Br)cc1 (stereo unspecified)	4.9*	1	7	1	2
O=C(O)COc1ccccc1C=NNC(=O)c1ccc(NS(=O)(=O)c2cccs2)cc1	5.9*	-5	-3	-2	4
